Screening data from PubChem BioAssay.
Rows were chosen to be rich in hits. Some 2.8% of all compounds tested hit in one or more screens of this group.
pPAFAH inh – pPAFAH enzyme inhibitors, primary screen, biochemical, fluorescence polarization, human | inhibition, % at 3.39 µM | hit rate 1.5% among 330,000 | AID 463082, 2010 | Platelet-activating factor acetylhydrolase (Homo sapiens), Q13093 | recombinant pPAFAH, FP-rhodamine probe fluorescence polarization;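 active = inhibition above the mean inhibition across the screen plus 3 SD, cut at about 25% in these data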;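 also: inhibitors block binding of the rhodamine activity-based probe so polarization drops; 0% = enzyme with DMSO and 100% = wells lacking pPAFAH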
Target sequence (Q13093 whole entry, looked up): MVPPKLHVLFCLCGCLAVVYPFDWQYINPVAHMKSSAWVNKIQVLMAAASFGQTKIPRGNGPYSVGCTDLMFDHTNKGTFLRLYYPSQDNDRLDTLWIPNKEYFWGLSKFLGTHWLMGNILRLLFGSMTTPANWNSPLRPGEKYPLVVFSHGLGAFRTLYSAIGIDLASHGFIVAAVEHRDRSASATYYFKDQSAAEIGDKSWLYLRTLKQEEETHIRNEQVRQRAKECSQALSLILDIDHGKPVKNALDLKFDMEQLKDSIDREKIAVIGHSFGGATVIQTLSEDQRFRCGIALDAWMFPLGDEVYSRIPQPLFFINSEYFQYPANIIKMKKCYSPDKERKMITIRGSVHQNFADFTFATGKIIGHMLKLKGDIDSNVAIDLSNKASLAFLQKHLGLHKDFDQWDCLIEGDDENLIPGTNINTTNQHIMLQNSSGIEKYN
PAFAH1B2 inh – PAFAH1B2 enzyme inhibitors, primary screen, biochemical, fluorescence polarization, human | hit rate 1.2% among 340,000 | Platelet-activating factor acetylhydrolase IB subunit alpha2 (Homo sapiens), P68402 | inhibition, % at 3.39 µM | recombinant PAFAH1B2, FP-rhodamine activity probe;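 active = inhibition above the mean of all tested compounds plus 3 SD, cut at about 24% in these data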;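 also: 0% = enzyme with DMSO and 100% = wells lacking PAFAH1B2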
Target sequence (P68402 whole entry, looked up): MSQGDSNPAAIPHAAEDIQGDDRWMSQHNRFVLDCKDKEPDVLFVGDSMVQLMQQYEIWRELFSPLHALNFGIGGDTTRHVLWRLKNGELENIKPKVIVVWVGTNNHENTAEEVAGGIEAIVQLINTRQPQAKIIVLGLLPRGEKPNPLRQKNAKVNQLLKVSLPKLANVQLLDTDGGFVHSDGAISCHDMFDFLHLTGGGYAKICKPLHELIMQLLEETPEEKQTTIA
HTRA1 inhibitor – HTRA1 serine protease inhibitors, primary screen, biochemical, fluorescence polarization, HTS | Q92743 | recombinant HTRA1, FP-rhodamine activity-based probe | inhibition, % at 5.96 µM | hit rate 0.5% among 340,000; in the data active = inhibition above about 36%;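 also: 0% = enzyme with DMSO and 100% = wells lacking enzyme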
mABHD4 FP – ABHD4 inhibitors, primary screen, biochemical, fluorescence polarization, mouse; (Lyso)-N-acylphosphatidylethanolamine lipase (Mus musculus), Q8VD66; purified mABHD4, FP-Rh probe fluorescence polarization; inhibition, % at 8.92 µM; hit rate 0.54% among 370,000; AID 720543, 2013;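 active = inhibition exceeding the mean over every tested compound plus 3 SD, cut at about 30% in these data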;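 also: 0% = plate median of compound wells and 100% = S159A mutant with DMSO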
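assay system = mABHD4 protein | compound dosing = single nominal dose of 8.92 µM, 0.89% DMSO final | read-out basis = percent inhibition of probe binding, normalized to plate controls | schedule = Enzyme–compound pre-incubation 45 min, then probe 60 min, both 25 °C | detection = fluorescence polarization, excitation 525 nm, emission 598 nm, BODIPY TMR filters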
PAFAH1B3 inh – PAFAH1B3 enzyme inhibitors, primary screen, biochemical, fluorescence polarization, human; Platelet-activating factor acetylhydrolase IB subunit alpha1 (Homo sapiens), Q15102; recombinant PAFAH1B3, FP-rhodamine probe; inhibition, % at 3.39 µM; hit rate 0.28% among 340,000; AID 492972, 2010;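 active = inhibition above the screen-wide average of all tested compounds plus 3 SD, cut at about 25% in these data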;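 also: 0% = enzyme with DMSO only and 100% = wells lacking PAFAH1B3 protein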
PAFAH2 inh – PAFAH2 enzyme inhibitors, primary screen, biochemical, fluorescence polarization, human; recombinant PAFAH2, FP-rhodamine activity probe; inhibition, % at 3.39 µM; hit rate 0.99% among 340,000; AID 492956, 2010;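 active = inhibition above the mean over all tested compounds plus 3 SD, cut at about 30% in these data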;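 also: inhibitors block probe labeling of enzyme so polarization drops; 0% = enzyme with DMSO and 100% = wells lacking PAFAH2 protein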
HTRA1 conf – HTRA1 protease inhibitors, retest, confirmation, biochemical, fluorescence polarization; shares compounds with HTRA1 inhibitor; recombinant HTRA1, FP-rhodamine activity-based probe; inhibition, % at 5.96 µM; hit rate 66% among 1,600; AID 540248, 2011;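 active = mean inhibition over three repeats above a set limit taken from the earlier primary screen, cut at about 37% in these data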;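 also: 0% = HTRA1 with DMSO and 100% = wells lacking HTRA1; inhibitors block probe binding so polarization drops and inhibition rises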
The depositor's hits bear a star.

How did O=c1oc(-c2ccc(Cl)cc2[N+](=O)[O-])nc2ccccc12 do in these assays?
HTRA1 inhibitor: -11; mABHD4 FP: 5

How did Cc1cc(C)c(S(=O)(=O)/N=C2/C=C(SCC(=O)O)C(=O)c3ccccc32)cc1C do in these assays?
PAFAH1B2 inh: 22; HTRA1 inhibitor: 54*; PAFAH1B3 inh: 37*; PAFAH2 inh: 30*; HTRA1 conf: 36

Results for Cc1ccc(S(=O)(=O)Nc2nc(C)c(C(=O)Nc3ccccc3)s2)cc1 ?
pPAFAH inh: -1; PAFAH1B2 inh: 5; HTRA1 inhibitor: -12; mABHD4 FP: 6; PAFAH1B3 inh: 7; PAFAH2 inh: 3

How did Cc1ccc(C(=O)c2coc3ccc(O)c(Cl)c23)cc1 do in these assays?
pPAFAH inh: 3; PAFAH1B2 inh: 1; HTRA1 inhibitor: -8; mABHD4 FP: -21; PAFAH1B3 inh: 7; PAFAH2 inh: 10

What do the screens show for `CC(C)C(=O)OCC(=O)Nc1ccc(N=Nc2ccccc2)cc1`?
pPAFAH inh: 1; PAFAH1B2 inh: -2; HTRA1 inhibitor: 39*; mABHD4 FP: 1; PAFAH1B3 inh: 3; PAFAH2 inh: 28; HTRA1 conf: 49*

What do the screens show for `Oc1ccc(-c2csc(-c3cccnc3)n2)cc1O`?
pPAFAH inh: 24; PAFAH1B2 inh: 3; HTRA1 inhibitor: 37*; mABHD4 FP: 11; PAFAH1B3 inh: -1; PAFAH2 inh: 1; HTRA1 conf: 47*

Results for CC[n+]1ccc(C)c2cc(P(=O)(c3ccccc3)c3ccccc3)ccc21 ?
pPAFAH inh: 7; PAFAH1B2 inh: 6; HTRA1 inhibitor: 44*; mABHD4 FP: 1; PAFAH1B3 inh: 3; PAFAH2 inh: 11; HTRA1 conf: 33

How did CN(CC#Cc1ccccc1)C(N)=NC(=O)/C=C/c1ccccc1 do in these assays?
mABHD4 FP: 1

What do the screens show for `CC(C)c1ccc(S(=O)(=O)N2CCN(CC(=O)c3ccc(O)c(O)c3)CC2)cc1`?
pPAFAH inh: 20; PAFAH1B2 inh: 6; HTRA1 inhibitor: 38*; mABHD4 FP: 21; PAFAH1B3 inh: 7; PAFAH2 inh: 17; HTRA1 conf: 35

What do the screens show for `CCC[C@H]1[C@@H](OC(=O)N2CCCC2)CC[C@@]23CCCN2C(=O)CCC[C@@H]13`?
mABHD4 FP: -5

What do the screens show for `O=S(=O)(c1ccc(-c2csc(Nc3ccc(F)cc3)n2)cc1)N1CCCC1`?
pPAFAH inh: 9; PAFAH1B2 inh: -6; HTRA1 inhibitor: -21; mABHD4 FP: 2; PAFAH1B3 inh: 7; PAFAH2 inh: -14

What do the screens show for `O=C(O)c1ccccc1NC(c1ccccc1)c1ccc2cccnc2c1O` (stereo unspecified)?
PAFAH1B2 inh: 3; HTRA1 inhibitor: 49*; mABHD4 FP: 20; PAFAH1B3 inh: 9; PAFAH2 inh: 19; HTRA1 conf: 68*

What do the screens show for `COc1ccccc1CNc1ccc(N2CCCCC2)cc1`?
pPAFAH inh: 27*; PAFAH1B2 inh: 7; HTRA1 inhibitor: 57*; PAFAH1B3 inh: 8; PAFAH2 inh: 4; HTRA1 conf: 14

What do the screens show for `COc1cc(/C=C/c2ccc3c(Br)cc(Br)c(O)c3n2)ccc1O`?
pPAFAH inh: 34*; PAFAH1B2 inh: 6; HTRA1 inhibitor: 44*; mABHD4 FP: 0; PAFAH1B3 inh: 22; PAFAH2 inh: 6; HTRA1 conf: 31

Results for CCOC(=O)CSc1nnc(NC(=O)CCc2ccccc2)s1 ?
pPAFAH inh: 2; PAFAH1B2 inh: 5; HTRA1 inhibitor: 2; mABHD4 FP: -3; PAFAH1B3 inh: 1; PAFAH2 inh: -1

Results for Nc1ccccc1NC1CCCCC1 ?
PAFAH1B2 inh: -1; HTRA1 inhibitor: 41*; mABHD4 FP: 14; PAFAH1B3 inh: 1; PAFAH2 inh: -2; HTRA1 conf: 48*

Results for Cc1cc(Br)ccc1OCC(=O)NNC(=O)Cc1ccccc1 ?
pPAFAH inh: 2; PAFAH1B2 inh: 1; HTRA1 inhibitor: 0; mABHD4 FP: -7; PAFAH1B3 inh: -4; PAFAH2 inh: 14

How did CC[n+]1ccc(C)c2cc(SC(F)(F)F)ccc21 do in these assays?
pPAFAH inh: 11; PAFAH1B2 inh: -1; HTRA1 inhibitor: 36*; PAFAH1B3 inh: 6; PAFAH2 inh: -2; HTRA1 conf: 24

How did COc1ccc(C(=O)CSc2nnc(-c3ccco3)c(-c3ccco3)n2)cc1 do in these assays?
PAFAH1B2 inh: 8; HTRA1 inhibitor: 37*; mABHD4 FP: 19; PAFAH1B3 inh: 9; PAFAH2 inh: 20; HTRA1 conf: -4

What do the screens show for `Cc1cc(NS(=O)(=O)c2ccccc2)cc(Cl)c1O`?
pPAFAH inh: 8; PAFAH1B2 inh: 0; HTRA1 inhibitor: -6; mABHD4 FP: -3; PAFAH1B3 inh: -1; PAFAH2 inh: -1

What do the screens show for `COc1ccc(CNC(=O)COC(=O)c2ccc3ncsc3c2)cc1OC`?
pPAFAH inh: 3; PAFAH1B2 inh: 4; HTRA1 inhibitor: 2; mABHD4 FP: -4; PAFAH1B3 inh: -1; PAFAH2 inh: 2

What do the screens show for `O=C(CSc1c2c(nc3ccccc13)CCCC2)NCc1ccco1`?
pPAFAH inh: -1; PAFAH1B2 inh: 2; HTRA1 inhibitor: 2; mABHD4 FP: 3; PAFAH1B3 inh: 6; PAFAH2 inh: -3

How did O=c1oc(-c2cccs2)nc2ccc(Br)cc12 do in these assays?
pPAFAH inh: -6; PAFAH1B2 inh: 3; HTRA1 inhibitor: -25; mABHD4 FP: -24; PAFAH1B3 inh: 4; PAFAH2 inh: 18

How did Cc1ccc(-n2c(C)cc(-c3csc(N)n3)c2C)cc1 do in these assays?
pPAFAH inh: 25*; PAFAH1B2 inh: -2; HTRA1 inhibitor: 52*; mABHD4 FP: 18; PAFAH1B3 inh: 1; PAFAH2 inh: 3; HTRA1 conf: 50*

What do the screens show for `C=CCn1c(SCC(=O)c2ccc(O)c(O)c2)nnc1-c1cccc(Cl)c1`?
pPAFAH inh: 28*; PAFAH1B2 inh: 5; HTRA1 inhibitor: 56*; mABHD4 FP: 23; PAFAH1B3 inh: 5; PAFAH2 inh: 39*; HTRA1 conf: 73*

What do the screens show for `O=C(CCc1nc(-c2ccccc2F)no1)NCCc1cccc(F)c1`?
mABHD4 FP: -2
